Rows were chosen to be rich in hits. Some 9.6% of all compounds tested hit in one or more screens of this group.
HCT116 PTEN-null = growth suppression of PTEN-null HCT116, primary screen, cell-based, CellTiter-Glo. HCT116 PTEN-null viability, 60 h; hits give low values. viability, % at 10 µM. hit rate 1.2% among 140,000;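 active = viability at or below a set limit, 4 SD under the median of all tested compounds, cut at about 3.7% in these data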;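 note: PTEN knockout HCT116 line with beta catenin targeted HCT116 as companion control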
PMI activator = activators of human PMI, primary screen, biochemical, fluorescence intensity, near-Km mannose 6-phosphate; activation factor at 20 µM; purified human PMI, coupled resazurin fluorescence, 20 min; hits give high values; 1 = vehicle control, 0 substrate-free wells; Mannose-6-phosphate isomerase (Homo sapiens), P34949; hit rate 0.005% among 190,000;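 active = activation factor of 2 or more at 20 µM, relative to plate controls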
Target sequence (P34949 whole entry, looked up): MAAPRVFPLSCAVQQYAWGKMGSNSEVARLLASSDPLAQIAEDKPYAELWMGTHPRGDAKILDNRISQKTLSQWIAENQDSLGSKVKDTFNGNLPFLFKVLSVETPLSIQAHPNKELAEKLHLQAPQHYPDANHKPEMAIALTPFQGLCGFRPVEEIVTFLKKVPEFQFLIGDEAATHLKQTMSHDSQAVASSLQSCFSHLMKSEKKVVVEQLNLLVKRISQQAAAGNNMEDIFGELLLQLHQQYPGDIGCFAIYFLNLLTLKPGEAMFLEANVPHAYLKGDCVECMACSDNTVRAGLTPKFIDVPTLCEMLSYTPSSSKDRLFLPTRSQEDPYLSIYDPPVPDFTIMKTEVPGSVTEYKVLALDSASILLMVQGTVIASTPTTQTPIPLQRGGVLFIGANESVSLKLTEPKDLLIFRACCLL
PMI act satM6P = human PMI activators, high substrate, primary screen, biochemical, fluorescence intensity, near-saturating mannose 6-phosphate. Mannose-6-phosphate isomerase (Homo sapiens), P34949. coupled PMI enzyme assay, resazurin fluorescence, 20 min; hits give high values; 1 = untreated enzyme, 0 = substrate-free blank. activation factor at 20 µM. hit rate 0.34% among 190,000. AID 1216, 2008;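 active = activation factor of 2 or more at 20 µM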
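Material: human phosphomannose isomerase with PGI, G6PDH, diaphorase coupling enzymes. Quantity: 15 ng/mL PMI. Medium: HEPES pH 7.4 buffer with MgCl2 and Tween-20. Reagent: Near-saturating mannose-6-phosphate, 1.0 mM. Compound: 20 µM single dose. Times: enzyme reaction with compound 20 min at room temperature. Detection: resorufin fluorescence at Ex 544/Em 590 nm.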
bCat KO growth = primary screen for growth suppressors in beta-catenin knockout HCT116 cells (colon tumor, human); HCT116 beta-catenin knockout viability, CellTiter-Glo, 60 h; hits give low values; viability, % at 10 µM; hit rate 1.5% among 140,000; AID 818, 2007;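 active = viability at or under a set limit, the compound median less 4 SD, cut at about 6% in these data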
Lmaj promast = Leishmania major promastigote growth inhibition, primary screen | Leishmania major promastigotes, resazurin fluorescence viability | inhibition, % at 10 µM | hit rate 9% among 200,000 | AID 1063, 2008; in the data active = inhibition above about 50%;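 note: promastigotes grown with compound for 44 hours at 28 °C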
Each line names hits and unclear results; the compound was inactive in the other large screens.

CCOC(=O)C1(CCc2ccccc2)CCN(C2Cc3ccccc3C2)CC1	Lmaj promast 81 (no result: HCT116 PTEN-null, bCat KO growth)
Cc1ccc(C)c(NC(=O)CN(C)C(=O)COc2ncnc3sccc23)c1	Lmaj promast 58
Cc1cc2nc(C)n(CCCNC(=O)Nc3ccc(F)cc3)c2cc1C	Lmaj promast 91.0
Cc1noc(C)c1S(=O)(=O)Nc1ccc(C(=O)N2CCCCC2)cc1	none
CC1(NC(=S)N(CCO)CCO)CCS(=O)(=O)C1 (stereo not given)	none
CCOC(=O)N1CCC(N2Cc3cccc(C(=O)Nc4cccc(F)c4)c3C2=O)CC1	none (no result: HCT116 PTEN-null, bCat KO growth)
Cc1cc(C(=O)CSc2nc3ccccc3[nH]2)c(C)n1C	none
COC(=O)c1cc(=O)n(Cc2ccc(OC)c(OC)c2)c(=Nc2ccc(F)cc2)s1	HCT116 PTEN-null 2.0, bCat KO growth 2.0
O=C(NCc1ccco1)C(=O)c1c[nH]c2ccccc12	none (no result: HCT116 PTEN-null, bCat KO growth)
O=c1[nH]c(SCc2nc3ccccc3n2Cc2ccccc2)nc2ccccc12	HCT116 PTEN-null 2.7, bCat KO growth 2.1
CC(=O)N1CCC2(CC1)NC(=O)N(c1ccccc1)N2	PMI act satM6P 2.4 (no result: HCT116 PTEN-null, bCat KO growth)
O=C1CN(c2nnnn2-c2ccccc2)CCN1	none
COc1ccc(OC)c(-c2csc(NC(=O)CSc3ccccc3)n2)c1	Lmaj promast 77.2
COc1ccc2[nH]c(C)c(CCNC(=S)Nc3cccc(C)c3)c2c1	none
Clc1ccccc1CSC1=NCCCN1	none
COc1ccc(S(=O)(=O)N2CCCN(S(=O)(=O)c3ccc(OC)c(C)c3)CC2)cc1C	none
O=C(OCC(=O)c1c[nH]c2ccccc12)c1ccc([N+](=O)[O-])s1	Lmaj promast 100.4 (no result: HCT116 PTEN-null, bCat KO growth)
CC1=C(C(N)=O)C(c2cccnc2)n2nc(-c3cccc(Cl)c3)nc2N1 (stereo not given)	Lmaj promast 67
O=C(CNC(=O)c1ccncc1)N/N=C/c1cc(Br)ccc1O	Lmaj promast 98.4
CC(=O)/C=C/c1ccc2ccccc2n1	HCT116 PTEN-null 1.2, bCat KO growth 1.5, Lmaj promast 100
CCOc1ccc(C(=O)NNC2CC(=O)N(CCc3ccccc3)C2=O)cc1OC (stereo not given)	Lmaj promast 63.2
CS(=O)(=O)N1CCC(C(=O)Nc2cccc([N+](=O)[O-])c2)CC1	none (no result: HCT116 PTEN-null, bCat KO growth)
CC1CCCC(NC(=O)NC(=O)CCl)C1C (stereo not given)	Lmaj promast 98.8
COc1ccccc1-c1ccc(/C=C2/C=C(C)OC2=O)o1	PMI act satM6P 2
COc1ccccc1OCCOCCOc1c(C)cc(C)cc1Br	none
COc1ccc(C(=S)N2CCOCC2)cc1OS(=O)(=O)c1ccccc1[N+](=O)[O-]	none
NNC(=O)c1cc2c(N3CCC(Cc4ccccc4)CC3)ncnc2s1	none (no result: HCT116 PTEN-null, bCat KO growth)
CCOc1cccc2cc(C(=O)N3CCN(C/C=C/c4ccccc4)CC3)c(=O)oc12	Lmaj promast 96.0
CCOC(=O)Cn1nnnc1C(C(C)C)N(Cc1cccs1)Cc1cc2cc(C)ccc2[nH]c1=O (stereo not given)	none
Cc1onc(-c2c(Cl)cccc2Cl)c1C(=O)N1CCc2ccccc2C1	Lmaj promast 95.4
CC(=O)c1cc(CN2CCN(CCc3ccccc3)C(CCO)C2)cs1 (stereo not given)	Lmaj promast 77 (no result: HCT116 PTEN-null, bCat KO growth)
COc1ccc(C/C(N)=N/OC(=O)c2cccc([N+](=O)[O-])c2)cc1	Lmaj promast 63
O=C(N/N=C/c1cccs1)c1ccc2c(c1)OCO2	none
COc1ccccc1Nc1nc(N)nc(CN2CC(C)CC(C)C2)n1 (stereo not given)	none (no result: HCT116 PTEN-null, bCat KO growth)
CCN(CC)S(=O)(=O)c1cccc(C(=O)Nc2cccc(C)c2)c1	Lmaj promast 62
CC(=O)c1cccc(NC(=O)/C(=C\c2cccnc2)NC(=O)c2ccco2)c1	none (no result: HCT116 PTEN-null, bCat KO growth)
COc1cccc(NC(=O)c2cccc(C)c2[N+](=O)[O-])c1	none (no result: HCT116 PTEN-null, bCat KO growth)

Source: PubChem BioAssay (several laboratories)
